According to PMC3910017 (CPT: Pharmacometrics & Systems Pharmacology, 2014):
Several values for one entry are separate records, joined by “and”; a condition that tells them apart may be missing. Identical values can stand only once. Like-named read-outs stand apart in the source and are kept apart here. Blank lines part the entries; values can stand above or below the molecule they belong to.

Columns and labels:
[1] = patients in the ILLUMINATE study; cited from earlier work
HDL-C [2] = conditions: similar exposure-response analysis; cited from earlier work
[3] = cited from earlier work
LDL-C [4] = conditions: cited from earlier work
[5] = format: in vivo, human
HDL-C [6] = conditions: dyslipidemic patients, alone or with statins; cited from earlier work
[7] = ref J.G. Suico et al., unpublished data, cited from earlier work
LDL-C [8] = conditions: dyslipidemic patients, alone or with statins; cited from earlier work
Protein binding = format: in vitro ADME; conditions: separate studies
[9] = Healthy subject studies of evacetrapib; format: in vivo, human; conditions: 30-mg single dose, healthy subjects; data not shown
[10] = cited from earlier work; remark: listed apart in the source
Metabolism = conditions: separate studies
HDL-C [11] = assay: HDL-C percent change from baseline, exposure-response; format: in vivo, human; conditions: for HDL-C increase as percent of the maximal effect: from EAUC50 and estimated AUC
How it was run: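 Dyslipidemic patients took placebo or 30, 100 or 500 mg daily for 12 weeks, or 100 mg plus simvastatin 40 mg, atorvastatin 20 mg or rosuvastatin 10 mg. HDL-C was measured by enzymatic assay at weeks 2, 4, 8 and 12. Percent change from baseline was fitted with placebo and statin terms plus a sigmoid Emax on each patient's post hoc steady-state AUC (EAUC50, Hill coefficient), with rate constant K.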

LDL-C [12] = assay: LDL-C percent change from baseline, exposure-response; format: in vivo, human
How it was run: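 Arms were placebo or 30, 100 or 500 mg daily monotherapy, or 100 mg with simvastatin 40 mg, atorvastatin 20 mg or rosuvastatin 10 mg, for 12 weeks. LDL-C was measured by standard enzymatic assay at weeks 2, 4, 8 and 12. Percent change from baseline was modelled with placebo, statin and test-compound Emax terms on post hoc AUC, an interaction term, and time constant K. Covariates included baseline ApoA1.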

[13] = phase III formulation of anacetrapib
[14] = week 16–18, 4–6 weeks after last dose, monotherapy groups

Structure (SMILES): CCOC(=O)N1c2ccc(C(F)(F)F)cc2[C@@H](N(Cc2cc(C(F)(F)F)cc(C(F)(F)F)c2)C(=O)OC)C[C@H]1CC [torcetrapib]
Adverse cardiovascular events [1]: increased adverse cardiovascular events

Structure (SMILES): COc1cc(F)c(C(C)C)cc1-c1ccc(C(F)(F)F)cc1CN1C(=O)O[C@H](c2cc(C(F)(F)F)cc(C(F)(F)F)c2)[C@@H]1C [anacetrapib]
Maximal effect on HDL-C (HDL-C [2]): 176% | Increase of exposure with dose [3]: Less than dose-proportional | AUC with high-fat meal vs fasted state [3, 13]: 7.5 fold | AUC with low-fat meal vs fasted state [3, 13]: 2.2 fold | LDL-C reduction in combination with atorvastatin, kind of interaction (LDL-C [4]): pharmacologically independent | Theoretical maximal LDL-C reduction (LDL-C [4]; similar LDL-C model): 80%

Increase of exposure with dose ([5]; 30–500 mg, dyslipidemic patients): less than dose-proportional | Model-predicted population CL/F lower at CGCL 50 ml/minute than at 100 ml/minute ([5]; CGCL 50 vs 100 ml/minute): 10% | Effect of dose on CL/F (covariate coefficient) ([5]; CL/F = 15.3 * (1+0.00105 * DOSE) * (1+0.00198 * (CGCL − 91.28)), DOSE in mg): 0.00105 (21.6%, 0.000726–0.00144) | CL/F, estimated population value ([5]; dose 30 mg): 13.1 L/h | CL/F, estimated population value ([5]; dose 100 mg): 17.0 L/h | CL/F, estimated population value ([5]; dose 500 mg): 25.4 L/h | Oral clearance (CL/F), population estimate (%SEE, 95% CI) ([5]; final population PK model): 15.3 (4.57%, 14.3–16.5) l/hour | Peripheral volume of distribution (V3/F), population estimate (%SEE, 95% CI) ([5]; final population PK model): 827 (18%, 600.7–1,071) l | Rate of absorption (Ka) ([5]; final population PK model, value fixed, not estimated): 0.3 hour^-1 and 0.3 (fixed) hour^-1 | Vd/F ([5]; human, plasma, oral): 228 L | Protein bound (Protein binding): > 99% | AUC0–∞ increased after a high-fat meal relative to low-fat meal [9]: 41% | AUC0–∞ reduced in the fasted state relative to low-fat meal [9]: 38%
Structure (SMILES): Cc1cc(C)c2c(c1)[C@@H](N(Cc1cc(C(F)(F)F)cc(C(F)(F)F)c1)c1nnn(C)n1)CCCN2C[C@H]1CC[C@H](C(=O)O)CC1 [evacetrapib]
Observed HDL-C increase (HDL-C [6]): up to 129% | Half-life ([7]; healthy subject studies): ~40 h | Increase of exposure with dose ([7]; healthy subjects, 10–600 mg dose range): less than dose-proportional | Observed LDL-C decrease (LDL-C [8]): up to 36% | Safety and tolerability ([10]; administered alone or in combination with statins): safe and well tolerated | Changes in mineralocorticoid levels or increases in systolic or diastolic blood pressure ([10]; dyslipidemic patients): did not cause any significant changes | Metabolism (Metabolism): metabolized primarily by oxidative pathways | HDL-C increase as percent of the maximal effect (HDL-C [11]; 30 mg dose): ~ 30 % of the maximal effect | HDL-C increase as percent of the maximal effect (HDL-C [11]; 100 mg dose): ~50 % of the maximal effect | HDL-C increase as percent of the maximal effect (HDL-C [11]; 500 mg dose): ~80 % of the maximal effect | Time course constant (K) of HDL-C response, population estimate (%SEE, 95% CI) (HDL-C [11]; final HDL-C model): 0.00684 (7.43%, 0.00604–0.00791) hour^−1 | AUC that produced half of maximum effect (EAUC50), HDL-C, population estimate (%SEE, 95% CI) (HDL-C [11]; final HDL-C model, at median baseline HDL 52.2 mg/dl): 5,380 (1.54%, 3,930–7,270) h·ng/ml | Maximum effect (Emax) on HDL-C, population estimate (%SEE, 95% CI) (HDL-C [11]; theoretical maximum at steady state, final HDL-C model): 177 (6.55%, 153–207) % change from baseline | HDL-C at follow-up visit after discontinuation (HDL-C [11]; [14]): returned to levels similar to those of the placebo group | LDL-C response of evacetrapib and the statins, kind of interaction (LDL-C [12]; coadministered with atorvastatin, simvastatin or rosuvastatin): pharmacologically independent | AUC that produced half of maximum effect (EAUC50), LDL-C, population estimate (%SEE, 95% CI) (LDL-C [12]; final LDL-C model): 4,230 (3.23%, 2,450 to 7,010) h·ng/ml | Theoretical maximal mean LDL-C decrease (reduction) relative to baseline (LDL-C [12]; final LDL-C model, printed as a reduction): 44.1% | LDL-C at follow-up visit after discontinuation (LDL-C [12]; [14]): returned to levels similar to those of the placebo group
